A selection: hits, their analogues and other compounds. The true share with any hit is near 2.9%.
UBC13 inh: inhibitors of human UBC13 polyubiquitin chain formation. TR-FRET. inhibition, % at 20 µM. 330,000 tested, 0.47% active. P61088; in the data active = inhibition above about 45%, passing the limit was not always enough
MEKK3 PB1 HTS: MEKK3-MEK5 PB1 interaction, increase or decrease | Q99759 | AID 1529 | 290,000 tested, 1.4% active | binding response (% of control), % at 10 µM | bead-based flow cytometry, Alexa488-MEK5 binding to MEKK3; actives lie on both sides; 0 = blocked by unlabeled MEK5, 100 = vehicle;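 active = binding response more than 3 SD above or below the average of its plate-row segment, actives on both sides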;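 note: Alexa488 bead fluorescence after subtracting the streptavidin-only scavenger bead signal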
Target sequence (Q99759 whole entry, looked up): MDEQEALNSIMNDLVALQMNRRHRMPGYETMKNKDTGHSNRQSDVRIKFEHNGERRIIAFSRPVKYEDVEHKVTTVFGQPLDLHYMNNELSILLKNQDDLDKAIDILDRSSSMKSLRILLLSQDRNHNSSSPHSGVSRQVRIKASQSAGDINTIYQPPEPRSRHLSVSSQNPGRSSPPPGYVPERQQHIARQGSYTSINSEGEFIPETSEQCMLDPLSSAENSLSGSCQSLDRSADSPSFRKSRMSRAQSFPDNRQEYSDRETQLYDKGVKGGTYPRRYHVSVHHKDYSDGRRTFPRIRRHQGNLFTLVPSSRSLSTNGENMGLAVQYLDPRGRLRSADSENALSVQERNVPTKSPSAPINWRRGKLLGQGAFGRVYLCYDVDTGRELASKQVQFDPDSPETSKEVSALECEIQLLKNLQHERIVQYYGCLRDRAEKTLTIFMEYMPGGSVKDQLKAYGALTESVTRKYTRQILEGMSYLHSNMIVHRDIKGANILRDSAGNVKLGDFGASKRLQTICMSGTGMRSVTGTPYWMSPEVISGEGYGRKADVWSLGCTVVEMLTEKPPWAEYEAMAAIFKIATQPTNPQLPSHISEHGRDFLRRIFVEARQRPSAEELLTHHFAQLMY
Apaf1 inhib: human Apaf-1 inhibition. reconstituted apoptosome caspase-3 activity, DEVD-Rh110 fluorescence. inhibition, % at 20 µM. 330,000 tested, 0.71% active; active = inhibition of at least 40% at 20 µM;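 note: plate controls were DMSO wells for no effect and DEVD-CHO caspase inhibitor wells for full effect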
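Assay system – apoptosome proteins · Medium – Hepes buffer, pH 7.5 · Also added – cytochrome c with DEVD-Rh110 · Timing – 30 min compound preincubation, 50 min activation, room temperature · Detection – Rh110 fluorescence, excitation 480 nm, emission 540 nm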
MEKK2 mut-MEK5: signal of MEK5 binding to mutant human MEKK2 PB1 domain; bead flow cytometry, Alexa488-MEK5 binding to MEKK2 mutant; percent response, % at 10 µM; 290,000 tested, 0.35% active; AID 1530; in the data active = percent response above about 24%, passing the limit was not always enough
MEKK2wt PB1 HTS: raises or lowers MEK5 binding to wildtype human MEKK2 PB1 domain | binding response (% of control), % at 10 µM | Q9Y2U5 | bead flow cytometry, Alexa488-MEK5 binding to MEKK2 WT; actives lie on both sides | AID 1531 | 290,000 tested, 1.1% active; in the data active = binding response below about 67% or above about 130%
MEKK2wt confirm: raises or lowers MEK5 binding to wildtype human MEKK2, retest; binding response (% of control), % at 10 µM; shares compounds with MEKK3 PB1 HTS; bead flow cytometry, Alexa488-MEK5 binding to MEKK2 WT; actives lie on both sides; 5,900 tested, 2.4% active; in the data active = binding response below about 16% or above about 210%; inactive = in between
MEKK2mut-MEK5: signal of MEK5 binding to mutant human MEKK2, retest | 5,900 tested, 2% active | shares compounds with MEKK3 PB1 HTS | bead flow cytometry, Alexa488-MEK5 binding to MEKK2 mutant | percent response, % at 10 µM; in the data active = percent response mostly above about 71%, no sharp cut-off; inactive = mostly below about 38%;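 note: higher means compound restores mutant binding toward wildtype level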
MEKK3 confirm: MEKK3-MEK5 PB1 inhibition, single concentration confirmation. shares compounds with MEKK3 PB1 HTS. bead flow cytometry, Alexa488-MEK5 binding to MEKK3; stronger effect = lower value. binding response (% of control), % at 10 µM. 5,900 tested, 1.8% active. AID 1894;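 active = binding response below 72% of control, or above a set upper limit, though filed actives all read lower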;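 note: 100% = DMSO only wells and 0% = binding blocked by excess unlabeled MEK5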
Active calls of the source: *; x = not tested or not shown; [ ] = dose if it differs, or a comment.

SMILES	UBC13 inh	MEKK3 PB1 HTS	Apaf1 inhib	MEKK2 mut-MEK5	MEKK2wt PB1 HTS	MEKK2wt confirm	MEKK2mut-MEK5	MEKK3 confirm
O=C1C(Cc2ccccc2)Nc2ncnc(N3CCN(c4ccccc4)CC3)c2N1Cc1ccc(Cl)cc1 (stereo not given)	-14	x	14	x	x	x	x	x
CC(=O)Nc1ccc(S(=O)(=O)Nc2ccc(NC(=O)c3ccco3)cc2)cc1	-4	x	-17	x	x	x	x	x
CCc1cccc(OCCOC(=O)CNS(=O)(=O)c2ccc(NC(C)=O)cc2)c1	-10	x	10	x	x	x	x	x
OC(c1cc(C(F)(F)F)nc2c(Cl)cc(Cl)cc12)C1CCCCN1 (stereo not given)	7	107	8	15	125	x	x	x
Oc1ccc(O)c(-c2cnns2)c1	x	132*	x	0	105	111	6	107
CCN(CC)c1ccc(C=Nc2cc(C)ccc2C)c(O)c1	-15	89	13	-3	75	x	x	x
OCC1(Cc2cccc(C(F)(F)F)c2)CCN(Cc2cc3ccccc3o2)CC1	19	106	27	8	122	x	x	x
CCOC(=O)C1=NN(C(C)=O)C2C(=O)N(CC)C(=O)C12 (stereo not given)	6	100	0	-2	103	x	x	x
O=C(CCCC(=O)N(CC(=O)NC1CCCC1)C1CCCC1)Nc1ccccn1	-5	72*[inhibitor]	5	-12	87	-1.0*[inhibitor]	-3	98
CCN(CC(=O)NC(C)(C)C)C(=O)CCl	-2	136*	-2	0	104	99	-2	99
CCOC(=O)/C=C1\Nc2ccccc2SC1=O	-6	2.0*[inhibitor]	18	-18	2.0*[inhibitor]	103	-4	100
COc1ccc(NC(=O)Nc2c(SC)nsc2SC)cc1	1	110	-3	-1	100	x	x	x
O=C(c1cc2c(s1)CCCC2)N1CCN(CCO)CC1	-14	x	11	x	x	x	x	x
COc1cccc2[nH]c3c(N4CCc5ccccc5C4)ncnc3c12	15	103	-6	26	147*	152	26	108
CC(C)n1cnc2c(NCc3ccccc3)cc(Cc3ccc(F)cc3)cc21	21	x	25	x	x	x	x	x
COc1ccccc1/C=C1\SC(=S)N(CCC(=O)Nc2cccc(O)c2)C1=O	-7	107	14	2	93	x	x	x
CC(NCCCOc1cccc2ccccc12)c1ccccc1 (stereo not given)	18	107	24	18	175*	156	26	110
CC(=O)N(c1nnc(-c2cccc(C)c2)s1)C1CCCC1	-13	100	18	1	98	x	x	x
Cc1ccc2[nH]c(=O)c(CN(Cc3cccnc3)Cc3nnnn3CCN3CCOCC3)cc2c1	-10	2.0*[inhibitor]	2	-41	2.0*[inhibitor]	101	1	101
CCOC(=O)c1ccc(-n2c(C)nc3c(cnn3-c3ccc(Cl)cc3)c2=O)cc1	1	99	15	-2	98	x	x	x
Cc1ccc(-n2ncc(C(=O)Nc3cc(Cl)cc(Cl)c3)c2C2CCNCC2)cc1C	x	106	x	58*	216*	143	-7	94
C#CCOCCOCCOCCNc1nc(N2CCN(C(=O)Cn3cc(CCCCN)nn3)CC2)nc(N2CCN(C(=O)[C@H]([C@@H](C)CC)n3cc(CCCN=C(N)N)nn3)CC2)n1	27	x	21	x	x	x	x	x
CC(C)c1[nH]nc2c1C(c1ccco1)C(C#N)=C(N)O2 (stereo not given)	14	98	5	-8	95	x	x	x
Clc1cccc(CNCCNCc2cccc(Cl)c2)c1	13	115	12	17	187*	161	37	108
Cc1cc(N2CCN(C)CC2)nc2ccc(NC(=S)NCc3cccs3)cc12	28	110	-2	21	141*	124	15	104
SMILES	UBC13 inh	MEKK3 PB1 HTS	Apaf1 inhib	MEKK2 mut-MEK5	MEKK2wt PB1 HTS	MEKK2wt confirm	MEKK2mut-MEK5	MEKK3 confirm
Cc1cc(C)c(NC(=O)CNC(=O)COC(=O)C2=COCCO2)c(C)c1	-8	x	8	x	x	x	x	x
Cc1cccc(NC(=S)NC2CC3C=CC2C3)c1 (stereo not given)	4	93	-22	-4	92	x	x	x
O=C(NCC1CCCO1)c1ccc2c(=O)n(CC3CCCO3)c(=S)[nH]c2c1 (stereo not given)	5	2.0*[inhibitor]	6	-18	3.0*[inhibitor]	97	-4	101
OCCNCc1ccc(OCc2ccc(Cl)cc2Cl)cc1	20	101	6	27	138*	124	6	98
CCOc1ccccc1OCCCC(=O)Nc1sccc1C(N)=O	7	151*	1	1	111	103	4	104
CCc1cccc(NC(=S)N(CCOC)C2CCN(C(C)=O)CC2)c1	11	123*	5	34*	118	110	11	110
CCOC(=O)CC1C(=O)NCCN1S(=O)(=O)c1cccc(C(F)(F)F)c1 (stereo not given)	11	103	-12	3	105	x	x	x
C/C(Cn1nnc2ccccc21)=N\OC(=O)c1ccccc1C	6	138*	-5	1	104	106	6	106
CCOc1ccc2nc(SCC(=O)NCc3ccc(S(N)(=O)=O)cc3)[nH]c2c1	2	98	-10	5	101	x	x	x
Cc1cccc(Nc2nnc(SCC(=O)NC3CCCc4ccccc43)s2)c1 (stereo not given)	0	3.0*[inhibitor]	24	-4	3.0*[inhibitor]	104	-4	100
Cc1ccc(-c2cn3cccnc3n2)cc1NC(=O)c1cccs1	23	133*	-5	0	103	99	-1	99
CCOC(=O)C(=CNc1ccc(NC2=NCC(C)S2)cc1)C(=O)OCC (stereo not given)	x	138*	x	1	112	110	5	101
O=S(=O)(c1ccc(Cl)cc1)N1CCCc2ccccc21	7	100	19	2	103	x	x	x

Screening results deposited in PubChem BioAssay by several laboratories.
